Compound activity as filed in PubChem BioAssay.
Wee1 degr inh: blocks degradation of human Wee1 kinase. HeLa Luc-Wee1K328M stability, luciferase luminescence; 100% = proteasome inhibitor MG132 effect. reporter increase, % at 5 µM. 220,000 tested, 1.2% active;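 active = activation above the mean of all tested compounds plus 3 SD, set per screening run, cut at about 8.8% in these data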;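 note: cells exposed to compound for 20 h before luminescence read; 0% = DMSO alone and 100% = MG132 at 30 µM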
Target sequence (P30291 whole entry K328M): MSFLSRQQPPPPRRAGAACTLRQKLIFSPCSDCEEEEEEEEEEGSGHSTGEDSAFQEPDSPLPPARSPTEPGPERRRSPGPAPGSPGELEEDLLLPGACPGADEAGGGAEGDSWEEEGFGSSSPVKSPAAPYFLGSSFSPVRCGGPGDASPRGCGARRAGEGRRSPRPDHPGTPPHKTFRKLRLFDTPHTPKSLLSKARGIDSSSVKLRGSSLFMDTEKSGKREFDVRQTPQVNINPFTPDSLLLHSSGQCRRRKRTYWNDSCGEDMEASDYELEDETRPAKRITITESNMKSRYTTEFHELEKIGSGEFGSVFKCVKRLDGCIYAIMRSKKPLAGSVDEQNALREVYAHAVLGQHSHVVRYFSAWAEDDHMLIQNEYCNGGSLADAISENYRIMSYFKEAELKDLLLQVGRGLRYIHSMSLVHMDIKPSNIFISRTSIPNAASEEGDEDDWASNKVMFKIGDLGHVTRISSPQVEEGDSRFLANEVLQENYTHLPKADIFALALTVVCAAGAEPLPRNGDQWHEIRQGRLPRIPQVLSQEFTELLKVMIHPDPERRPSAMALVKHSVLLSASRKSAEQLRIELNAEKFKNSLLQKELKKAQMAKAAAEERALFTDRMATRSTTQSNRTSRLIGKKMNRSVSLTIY
MT stabilizer: microtubule stabilizers in HeLa cells; HeLa tubulin immunostaining HCS, 24 h; share of cells brighter than vehicle mean+2SD; % tubulin-high responders, % at 10 µM; 200,000 tested, 0.83% active; AID 2205;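 active = plate Z-score above 3 for both tubulin-high and condensed-nucleus cell shares, with cell loss under 80%, at 10 µM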;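 note: anti alpha tubulin signal scored within the nucleus-defined area of each cell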
bCat nuc transl: modulators of beta-catenin nuclear translocation | HeLa beta-catenin nuclear translocation, immunofluorescence imaging | nuclear translocation activity, % at 5 µM | 190,000 tested, 0.3% active | AID 1665;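 active = nuclear translocation activity above 50% at 5 µM, with a well cell count of 50 or more; inconclusive = wells under 50 cells across six images, flagged as toxic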;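 note: per-cell ratio of nuclear to cytoplasmic median beta-catenin stain intensity; plate controls were DMSO negative control for no effect and GSK-3 inhibitor IX positive control for full effect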
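System: Human HeLa cells, endogenous beta-catenin | Compound dosing: 5 µM primary, 0.02–20 µM confirmation | Timing: 24 h compound exposure at 37°C, 5% CO2 | Measured by: Fluorescence imaging of beta-catenin antibody stain plus DAPI | Read-out basis: % activation of per-cell nuclear versus cytoplasmic median beta-catenin signal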
Autophagy HCS: alters autophagy in cells. 190,000 tested, 0.98% active. MEF GFP-LC3 puncta imaging; test concentration mostly 10 µM. calls only at 10 µM (by protocol);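 active = percentage of spot-positive cells more than 3 SD above its plate mean, without a fluorescence outlier flag or 80% toxicity; inconclusive = no clear call, values can overlap the other calls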;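 note: spot-positive cell cutoff set from DMSO-treated cells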
Insulin prom up: MIN6 insulin promoter up-regulation | AID 1625 | MIN6 insulin promoter-GFP reporter, high-content imaging; active compounds read high | 190,000 tested, 0.3% active | z-score at 5 µM;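 active = z-score above 3 at 5 µM with at least 500 cells counted in the well; inconclusive = wells under 500 cells, flagged as cytotoxic or low count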
An asterisk follows results filed as active; i = inactive; ? = inconclusive; . = not tested or not shown; + = active, no number; ! = not active in a repeat. The list is not random: actives were taken first. Their share in the collection is about 2.9%.

SMILES	Wee1 degr inh	MT stabilizer	bCat nuc transl	Autophagy HCS	Insulin prom up
COc1ccc(/C=C/c2ccccc2)cc1[C@H]1[C@H]2C=CC[C@@H](C)[C@@H]2C(=O)N1Cc1ccccc1	.	.	-1	.	.
CN(C)S(=O)(=O)c1cccc(NC(=O)c2cc(-c3cccs3)nn2-c2cccc(Cl)c2)c1	-2	13*	30	i	.
Cc1cc(Br)ccc1SCC(=O)OCC(=O)Nc1ncc(C(F)(F)F)cc1Cl	3	3	-4	i	0.38
O=C(Nc1ccccc1F)Oc1cccc(OC(=O)Nc2ccccc2F)c1	-2	.	1	.	-0.27
CSCCOC(=O)C1=C(C)Nc2ccc(C)cc2S1	-1	2	-2	+	.
CN1CC=C2C(C#N)=C(N)C(C#N)(C#N)[C@H](c3cccs3)[C@H]2C1	-2	3	-2	+	.
Cc1ccc([N+](=O)[O-])cc1NC(=O)c1cccs1	2	2	2	i	3.2*
CCc1nc(NCCCCCO)c2nnn(Cc3ccccc3F)c2n1	-2	2	1	i	0.22
O=C(O)c1ccc(N=NN2CCCCCC2)cc1	9	4	-1	i	-0.3
CCOc1ccc2nc(SC3CC(=O)N(c4cccc(OC)c4)C3=O)sc2c1 (stereo not given)	9.1*	3	0	i	0.24
COc1ccc(-c2noc(CN3CCCC(OCc4ccccn4)C3)n2)cc1 (stereo not given)	1	.	1	.	-0.09
COc1ccc(N/C(N)=N/c2nc(CSc3ccc(C)cc3)cc(=O)[nH]2)cc1	-1	3	3	i	.
CCc1nnc(NC(=O)c2ccc3c(c2)C(=O)N(CC)C3=O)s1	-1	2	.	i	.
CCOC(=O)C(C)Sc1nc(-c2ccco2)cc(C(F)(F)F)c1C#N (stereo not given)	9.9*	5	-4	i	-0.13
Clc1ccc(-c2cc(CSc3ccccc3)on2)cc1	0	1	.	i	.
Cc1c2ccccc2nc2c(F)c(N(C)C)c(F)c(F)c12	1	3	4	+	1.9
CCN(C)c1ccc(/C=N\n2nnnc2N)cc1	5	25*	.	+	0.02
COc1cccc(N2CCN(Cc3nc4scc(-c5ccccc5)c4c(=O)[nH]3)CC2)c1	0	15*	8	i	-0.3
CCOC(=O)C1=NN(C(=O)c2ccccc2)C(O)(c2ccc(C)cc2)C1 (stereo not given)	15*	3	.	i	-0.19
CCCCC1=CC2=C(c3ccco3)C(=O)C(C)(OC(=O)c3ccc(OC)cc3)C(=O)C2=CN1CC(C)C (stereo not given)	.	.	1	.	4.3*
CN1CCN(C2=CC3=CC(=C(C#N)C#N)CCC3CC2)CC1 (stereo not given)	1	5	1	+	.
Cc1cc(C)c2c(N)c(C(=O)c3ccccc3)sc2n1	11*	.	1	.	0.79
CCCCNc1nc(-c2ccccc2)c(C(=O)OCC)cc1C#N	0	35*	.	i	.
COc1cccc(-c2cc(=O)c3cc(NC(C)=O)ccc3[nH]2)c1	-4	30*	.	i	0.04
N#Cc1nc(-c2ccc(Cl)cc2)oc1NCC1CCCO1 (stereo not given)	11*	5	1	i	-1.1
SMILES	Wee1 degr inh	MT stabilizer	bCat nuc transl	Autophagy HCS	Insulin prom up
N#Cc1ccc(NC(=O)COC(=O)CCc2nc3ccccc3c(=O)[nH]2)cc1	9.7*	.	-3	.	0.38
CC1CCC(C(C)C)C(OC(=O)Cn2c(-c3ccccc3)[n+](C)c3ccccc32)C1 (stereo not given)	-1	4	-7	+!	?
N#Cc1c(NC(=S)NC(=O)c2ccccc2)sc2c1CCN(CCc1ccccc1)C2	-1	2	0	+	.
Nc1ccc2oc(-c3ccccn3)nc2c1	1	2	-2	i	0.23
CC(C)NC(=S)Nc1ccc2nc3n(c(=O)c2c1)CCCCC3	1	4	2	i	-0.15
CCOC(=O)c1cc(-c2ccccc2)sc1NC(=S)Nc1cc(C)ccn1	-2	4	-1	+	0.24
CC(=O)n1nc(-c2ccc(Cl)cc2)nc1NCc1ccco1	2	2	.	i	.
Cc1ccc2cc(CCNC(=O)Cc3cccs3)c(=O)[nH]c2c1	-3	5	-1	i	0.93
O=C(/C(=C/c1ccc(Cl)cc1)c1nc2ccccc2[nH]1)c1ccccc1	-1	47*	0	i	0.24
C[C@H]1CC[C@@]2(O[C@@H](CCO)C[C@@H](O)[C@@H]2O)O1	-1	5	-2	i	-0.51
COc1ccc(-c2csc(C3=C(O)CN(CCCN4CCCC4=O)C3=N)n2)cc1OC	1	2	1	i	-1.2
CC1CN(C)C(C)c2c1oc1ccc(N)cc21 (stereo not given)	-3	3	-4	i	-0.19
Cn1c(-c2c(N)n(C3CCCC3)c3nc4ccccc4nc23)nc2ccccc21	-1	9	-4	+	0.13
CC(=O)c1ccc(NC(=O)CSc2ccc3nnc(-c4cccnc4)n3n2)cc1	-2	3	1	i	-0.46
CC1=Nc2cc(C(=O)NCCCOC(C)C)ccc2Sc2ccccc21	2	24*	15	i	-0.33
CCCC(=O)n1nc(-c2ccc(C)cc2)nc1NCc1ccco1	10*	2	2	i	1.9
O=[N+]([O-])c1ccc(N/N=C/c2ccc(OCc3cccc4ccccc34)cc2)nc1	1	5	-4	+	.
CSc1cc(-c2ccccc2)n(Cc2ccccc2Cl)c(=O)c1C#N	0	43*	.	i	-1.1
N#C/C(C(=O)NCCc1ccccc1)=C1/N=C(NC(=O)c2cccs2)c2ccccc21	3	12*	49	+	0.49
N#Cc1c(C(F)(F)F)cc(-c2ccccc2)nc1SCc1nc(N)nc(N2CCOCC2)n1	2	i	1	+	.
COc1cc(OC)nc(Oc2cc(/C=N/O)ccc2OC)n1	4	12	-2	i	0.51
COC(=O)c1ccc(NC(=O)C(=O)N2CCN(C(=S)NCCc3ccccc3)CC2)cc1	2	2	-1	i	0.77
O=C(N/N=C/c1sc(N2CCOCC2)nc1-c1ccccc1)c1ccccc1Cl	3	4	0	i	1.1
O=C(NCC1CCCO1)c1ccc(COc2ccccc2Br)cc1 (stereo not given)	1	3	6	i	-0.83
CCOC(=O)c1c(C)nc2sc(C(N)=O)c(N)c2c1-c1ccc(OC)cc1	-1	1	-5	i	0.9
CCc1cc2c(=O)c(-c3ccc4c(c3)OCCO4)c(C)oc2cc1OS(C)(=O)=O	-1	11*	2	i	-0.64
CCC(=O)Nc1nnc(-c2ccc(Cl)s2)o1	9.3*	2	0	i	0.37
